# Source: PubChem BioAssay
# Sampled rows, rich in hits. Any-hit rate of the full collection: about 1.6%.
# PvdQ inh: P. aeruginosa PvdQ acylase inhibition; inhibition, % at 10 µM; purified PvdQ acylase, fluorescence plate reader; 340,000 compounds, 0.063% hits; in the data active means inhibition above about 30%, passing the limit was not always enough;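 further: 0% = vehicle neutral wells and 100% = reference inhibitor wells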
# SR-BI DiI inh: mouse SR-BI HDL lipid transfer inhibition; Q61009; ldlA[mSR-BI] CHO cells, DiI-HDL uptake fluorescence, 3 h; inhibition, % at 12.5 µM; 320,000 compounds, 0.96% hits; AID 488896;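 active means mean replicate inhibition of at least 70% and a set share of replicates each scoring 70 or more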;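 further: 0% = median of neutral control wells and 100% = median of positive control wells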
# SR-BI DiI-HDL act: activators of SR-BI mediated HDL lipid uptake; CHO ldlA[mSR-BI] cells, DiI-HDL uptake fluorescence, 3 h; 100 = double the neutral-control signal; activation, % at 12.5 µM; 320,000 compounds, 0.096% hits;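 active means mean replicate activation of at least 60% and every replicate at or above 60%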;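 further: 0% = median plate neutral-control signal and 100% = twice that signal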
#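 Assay system: LDL receptor-deficient CHO ldlA cells overexpressing murine SR-BI / Medium: BSA-supplemented, HEPES-buffered Ham's F12, pH 7.4 / Probe or stimulus: DiI-labelled HDL at 10 µg/mL final / Timing: compound with DiI-HDL co-incubation, 3 h at 37 °C / Technique: bottom-read cell fluorescence after medium removal, ex 550/em 595 nm / Measure: HDL uptake via cellular fluorescence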
# RAD54 inh: RAD54 (human) branch migration inhibition | Q92698 | RAD54 Holliday junction branch migration, FAM/BHQ fluorescence | inhibition, % at 10.4 µM | 360,000 compounds, 0.14% hits | AID 602329;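 active means mean normalized replicate activity at least 40 and at least half of replicates scoring 40 or more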;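 further: 0% = median of neutral control wells and 100% = median of positive control wells; inhibitors cause a drop in the FAM fluorescence signal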
# S100A4 MyoIIA: inhibitors of human S100A4 binding to myosin IIA peptide; 360,000 compounds, 0.14% hits; S100A4/TAMRA-MyoIIA peptide fluorescence polarization; inhibition, % at 10.7 µM; AID 652163;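 active means mean inhibition of at least 70% across replicates, with every replicate also reaching that level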
#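 Compound dosing: one dose per compound; test system: human S100A4 monomer with TAMRA-labelled myosin IIA peptide; probe or stimulus: TAMRA-labelled myosin IIA heavy-chain peptide probe, 5 nM; medium: HEPES buffer with Ca2+, pH 7.2; schedule: 5 min incubation before reading; benchmarks: neutral control DMSO, positive control TFP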
# dFosB act: mouse delta FosB homodimer activation; activation, % at 25 µM; purified delta FosB, TAMRA-CDK5 oligo fluorescence polarization; percent of positive-control signal above neutral wells; 340,000 compounds, 0.99% hits; P13346;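 active means mean activation above about 17%, with every replicate also reaching it, limit read from the data, passing the limit was not always enough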
# The depositor's hits bear a star; . = not tested or not shown.
SMILES,PvdQ inh,SR-BI DiI inh,SR-BI DiI-HDL act,RAD54 inh,S100A4 MyoIIA,dFosB act
CC1CN(CCC(=O)Nc2ccc3c(c2)OCO3)CC(C)O1 (centres undefined),-6,80*,-80,8,.,-3
Cc1ccc(S(=O)(=O)N(C)C[C@H]2OCCCC[C@@H](C)Oc3ccc(NS(=O)(=O)c4c(C)noc4C)cc3C(=O)N([C@@H](C)CO)C[C@H]2C)cc1,.,.,.,13,94*,.
CCCN(C)C[C@H]1Oc2cc(-c3cccnc3)ccc2S(=O)(=O)N([C@H](C)CO)C[C@H]1C,.,.,.,-4,13,.
O=C(C[C@H]1C[C@H]2c3cc(NC(=O)Nc4ccc(C(F)(F)F)cc4)ccc3O[C@H]2[C@H](CO)O1)NCc1ccc(Cl)cc1,.,.,.,0,-1,.
COCC(=O)Nc1ccc2c(c1)OC[C@H](C)N(C(=O)Cc1ccccn1)C[C@H](C)[C@H](OC)CN(C)C2=O,.,.,.,-4,-26,.
Cc1[nH]c2ccccc2c1/C=N/Nc1ccccc1[N+](=O)[O-],21,129*,-129,.,9,-2
CN(c1cccc(NC(=O)CN(c2ccc(C34CC5CC(CC(C5)C3)C4)cc2)S(C)(=O)=O)c1)S(C)(=O)=O,0,-76,76*,-14,.,-19
C[C@H]1CN([C@@H](C)CO)C(=O)Cc2cc(NC(=O)Cc3ccccc3)ccc2O[C@@H]1CN(C)C(=O)Nc1ccc(F)cc1,.,.,.,-16,-3,.
C[C@H](CO)N1C[C@H](C)[C@@H](CN(C)C(=O)Nc2ccc3c(c2)OCO3)Oc2ccc(NC(=O)Nc3ccccc3)cc2CC1=O,.,.,.,8,-6,.
O=C(COc1ccc(Cl)cc1Cl)N/N=C/c1cccnc1,-6,-3,3,-4,2,-7
O=C(COC(=O)/C=C/c1ccccc1Cl)NC1CCCCCC1,-5,-65,65*,-6,-4,-5
Cc1cccc(OCC(=O)Nc2ccc3c(c2)nc(CCN2CCN(c4ccccn4)CC2)n3C)c1,-8,73*,-73,4,2,-15
C[C@@H]1CN([C@@H](C)CO)C(=O)Cc2cc(NC(=O)Cc3ccccc3)ccc2O[C@@H]1CN(C)S(C)(=O)=O,.,.,.,-5,0,.
CC(=O)N(C)C[C@@H]1Oc2cc(C#CCC(C)C)ccc2S(=O)(=O)N([C@H](C)CO)C[C@@H]1C,.,.,.,-1,114*,.
COc1ccc(S(=O)(=O)N(C)C[C@@H]2OCCCC[C@H](C)Oc3ccc(NS(=O)(=O)c4c(C)noc4C)cc3C(=O)N([C@H](C)CO)C[C@H]2C)cc1,.,.,.,-4,-19,.
C[C@H]1CN([C@@H](C)CO)S(=O)(=O)c2ccc(C3=CCCC3)cc2O[C@H]1CN(C)Cc1ccccc1,.,.,.,3,-2,.
c1cc2c3c(cccc3c1)NC1(CCCCC1)N2,-4,8,-8,11,-7,40*
Cc1ccc(NC(=O)c2cc(C(=O)c3cc(Cl)ccc3O)cn(-c3ccc(C)cc3)c2=O)cc1,-2,83*,-83,-11,1,-7
Cc1cc2c(=Cc3ccc(N(C)C)cc3)c3ccccc3n2[n+]1C,11,8,-8,.,-131,100*
C[C@H](CO)N1C[C@H](C)[C@H](CN(C)Cc2ccc(C(=O)O)cc2)OCCCC[C@H](C)Oc2ccc(NC(=O)CCC(F)(F)F)cc2C1=O,.,.,.,-1,2,.
CC1=Nc2ccccc2/C1=C\c1nc(-c2ccccc2)oc1O,2,19,.,-5,.,1
CCNC(=O)C[C@@H]1CC[C@@H]2[C@H](COc3ccc(NC(=O)Cc4cccs4)cc3C(=O)N2C)O1,.,.,.,4,-28,.
Cc1cccn2c(=O)c3cc(C(=O)NC4CCCCC4)c(=N)n(Cc4ccccc4)c3nc12,-7,-8,8,3,2,43*
CCc1ccccc1NC(=O)c1nnn(CC(=O)Nc2cccc(C)c2)c1N,5,-3,3,-2,-2,7
COc1ccc(NC(=O)c2cc(-c3cc(OC)c(OC)c(OC)c3)nc3ccccc23)cc1OC,1,85*,-85,3,-2,-9
SMILES,PvdQ inh,SR-BI DiI inh,SR-BI DiI-HDL act,RAD54 inh,S100A4 MyoIIA,dFosB act
COc1ccc(NC(=O)C[C@H]2CC[C@H]3[C@@H](COc4ccc(NC(C)=O)cc4C(=O)N3C)O2)cc1,.,.,.,7,5,.
CCc1nc2ccc(C(=O)Nc3ccc(NC(C)=O)cc3)cc2nc1CC,2,83*,-83,9,4,-2
CC(C)NC(=O)N[C@@H]1CC[C@H](CC(=O)NCc2ccc(Oc3ccccc3)cc2)O[C@H]1CO,.,.,.,3,5,.
C[C@H](O)C#Cc1cnc2c(c1)C(=O)N([C@H](C)CO)C[C@H](C)[C@@H](CN(C)C(=O)c1ccc(F)cc1)O2,.,.,.,-2,4,.
COc1ccccc1S(=O)(=O)N[C@@H]1CC[C@@H](CC(=O)N2CCN(C)CC2)O[C@@H]1CO,.,.,.,-5,-51,.
CCN(CC)Cc1cc(Nc2c3ccccc3nc3c4ccccc4n(C)c23)cc(CN(CC)CC)c1O,3,-12,12,.,7,66*
O=[N+]([O-])c1cccc(-c2nc(-c3cccs3)c(-c3cccs3)[nH]2)c1,3,91*,-91,-8,.,1
Cc1c(CN(C)C)c2c(n1Cc1ccccc1)C(=O)c1ccc(Br)cc1-2,-22,0,0,20,.,19*
COc1ccc(-c2nc(NC(=O)c3[nH]c(C)c(C(C)=O)c3C)sc2C)cc1,-4,76*,-76,.,-12,-14
OCCN1CCN(CC/C=C2/c3ccccc3Sc3ccc(Cl)cc32)CC1,-12,9,-9,12,2,17*
Cc1ccc(-n2c(SCC(=O)N/N=C/c3c(C)nn(-c4ccccc4)c3C)nc3ccccc3c2=O)cc1,-5,49,-49,.,1,6
Cc1ccc(NS(=O)(=O)c2ccc(NC(=O)c3ccc(-c4ccccc4)cc3)cc2)c(C)c1,-15,32,-32,1,.,54*
O=C(Nc1ccc(N2CCOCC2)cc1)c1cccc(S(=O)(=O)N2CCCCC2)c1,-8,80*,-80,-2,.,-1
O=C(N/N=C\c1cccc(Cl)c1)c1ccc(Cn2cccn2)o1,-12,11,-11,-3,-1,-18
COc1ccc(-c2oc3ccccc3c2C#Cc2cncn2C)cc1,3,79*,-79,9,1,4
O=C(c1ccncc1)N1C[C@@H]2[C@H](c3ccccc31)[C@@H](CO)N2C(=O)CN1CCOCC1,.,.,.,0,97*,.
CN1CCN(C(=O)C[C@H]2CC[C@@H]3[C@H](COC[C@@H](O)CN3Cc3cccc(F)c3)O2)CC1,.,.,.,-6,9,.
CN(C)CC(=O)Nc1ccc2c(c1)[C@H]1C[C@@H](CC(=O)NCCN3CCCCC3)O[C@@H](CO)[C@H]1O2,.,.,.,3,-3,.
O=S(=O)(c1ccc(NC(=S)NN=Cc2ccccc2O)cc1)N1CCCCC1,7,92*,-92,.,-3,-8
NC(=S)NN=C1c2cc(Cl)ccc2-c2c1cc(Cl)cc2[N+](=O)[O-],-8,105*,-105,-4,.,-2
